In publication PMC7165017 (Inorganic chemistry, 2019):
Where two headings read alike, the source gives them in different places.

Assays:
[1] = test system: microtubule network in MDA-MB-231 cells; experiment: Immunofluorescence study of microtubule network disruption; assay type: cell-based, human; settings: 12 h; cisplatin 50 μM, colchicine 100 nM (controls)
In short: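 5 × 10^4 MDA-MB-231 cells were grown on glass coverslips for 48 h, then treated 12 h (vehicle 0.1% DMSO). Fixation used 4% paraformaldehyde for 10 min and 100 mM glycine quench, followed by 3% BSA/PBST block for 20 min. Rabbit monoclonal anti-α-tubulin (1:400, 2 h) was followed by AlexaFluor 488 anti-rabbit (1:1000, 2 h, dark) and DAPI mount. Confocal imaging used a 63× objective. Microtubule-network perimeter was averaged over ≥10 treated versus ≥10 untreated cells and expressed as relative perimeter.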

[2] = Solution stability study by 1H NMR; assay type: physicochemical; settings: DMSO-d6/phosphate buffer 3:7 (v/v), within 12 h
In short: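 Complexes were monitored by 1H NMR in DMSO-d6 or DMF-d7 mixed 1:9 (v/v) with degassed 20 mM phosphate buffer (pD 7.4, 4 mM NaCl). Spectra were taken at 25 °C at time points up to 24 h. Free ligands were monitored in DMSO-d6/phosphate buffer 3:7 (v/v).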

[3] = test system: MIA PaCa-2 cells; experiment: MTT cell viability assay, MIA PaCa-2; assay type: cell-based, human; settings: read-out: IC50 ± SD, MIA PaCa-2, 48 h, normoxia (∼15% O2)
In short: (§1)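 Media: Hep G2 in MEM, MIA PaCa-2 in DMEM, MDA-MB-231 in DMEM/F-12, each with 10% FBS and antibiotics. Cells were seeded at 6 × 10^3 per well and kept 48 h at 37 °C, 5% CO2. Medium was renewed, then compound was added (DMSO ≤0.2%, vehicle-matched) for 48 h in triplicate wells. MTT (1 mg mL−1) ran 3 h; formazan was dissolved in DMSO and read at 595 nm versus untreated wells. IC50 came from a four-parameter variable-slope fit, ≥3 independent experiments. Hypoxic MDA-MB-231 cells were kept at 1.5% O2 for ≥2 passages beforehand.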

[4] = test system: Hep G2 cells; experiment: MTT cell viability assay, Hep G2; assay type: cell-based, human; settings: read-out: IC50 ± SD, Hep G2, 48 h, normoxia (∼15% O2)
In short: as §1

[5] = test system: MDA-MB-231 cells; experiment: MTT cell viability assay, MDA-MB-231; assay type: cell-based, human
In short: as §1

Q: For `COc1cc2c(c(OC)c1OC)-c1ccc(OC)c(=O)cc1[C@@H](NC(C)=O)CC2` [colchicine, reference compound], which “disruption of the microtubule network” value [1] is on record?
A: exhibited microtubule network damage

Q: For `COc1cccc(C=Nc2cc(OC)c(OC)c(OC)c2)c1O` [Complex L3, 2-Methoxy-6-{[(3,4,5-trimethoxyphenyl)imino]-methyl}phenol], which “hydrolysis of ligand into amine and aldehyde” value [2] is on record?
A: ~80%

Q: For `[NH2][Pt]([NH2])([Cl])[Cl]` [CDDP, cisplatin, reference compound], which “disruption of the microtubule network” value [1] is on record?
A: did not observe any disruption of the microtubule formation

Q: And the IC50 [3]?
A: 31.8 ± 4.8 µM

Q: And the IC50 [4]?
A: 14.3 ± 0.8 µM

Q: And the IC50 ([5]; read-out: IC50 ± SD, MDA-MB-231 (hypo), 48 h, hypoxia (1.5% O2))?
A: 37.8 ± 2.3 µM

Q: What about the IC50 ([5]; read-out: IC50 ± SD, MDA-MB-231, 48 h, normoxia (∼15% O2)) of the same compound?
A: 37.2 ± 2.5 µM

Q: For `COc1cc(N=Cc2ccccc2O)cc(OC)c1OC` [Complex L1, 2-{[(3,4,5-Trimethoxyphenyl)imino]-methyl}phenol], which “hydrolysis of ligand into amine and aldehyde” value [2] is on record?
A: ~80%
